Measurements published in PMC4878416 (Diabetes, 2016).
pIC50: −log10 of the molar value.

What was measured:
[1] = target: T1, tyrosine kinase TXK (Homo sapiens, UniProt P42681); assay: Human kinome profiling, TXK; format: biochemical; details: read-out: remaining activity TXK
T1 sequence (P42681 1-527): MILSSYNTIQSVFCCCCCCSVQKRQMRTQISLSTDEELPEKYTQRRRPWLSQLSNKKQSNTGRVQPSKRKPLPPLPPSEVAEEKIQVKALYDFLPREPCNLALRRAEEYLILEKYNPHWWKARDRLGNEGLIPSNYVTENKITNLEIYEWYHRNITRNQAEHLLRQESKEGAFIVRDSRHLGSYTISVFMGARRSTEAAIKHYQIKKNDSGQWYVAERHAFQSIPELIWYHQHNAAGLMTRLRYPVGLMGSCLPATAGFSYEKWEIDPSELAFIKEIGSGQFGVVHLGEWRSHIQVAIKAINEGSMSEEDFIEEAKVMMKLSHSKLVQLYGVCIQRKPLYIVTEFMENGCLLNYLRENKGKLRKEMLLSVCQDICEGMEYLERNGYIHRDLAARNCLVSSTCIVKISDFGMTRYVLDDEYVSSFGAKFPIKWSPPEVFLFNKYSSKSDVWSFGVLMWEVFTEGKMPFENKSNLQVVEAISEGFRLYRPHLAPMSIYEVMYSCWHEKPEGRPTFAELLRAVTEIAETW
Outline: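 Human kinases profiled by commercial providers under their standard protocols; ATP within 15 μmol/L of the apparent KM for each enzyme.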

[2] = test system: human β-cells; assay: EdU incorporation proliferation assay in dissociated human islet cells; format: cell-based
Outline: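 Human islets dissociated in Accutase (5,000 IEQ/mL, 37°C, 20 min), resuspended in CMRL complete medium and seeded at ~30,000 (96-well) or ~15,000 (384-well) cells per well. EdU was present throughout the 6-day treatment, including FK506 cotreatment. Cells were fixed (3% PFA), permeabilised (0.2% Triton X-100) and stained for C-peptide and DAPI. EdU+ β-cells were scored by automated imaging and manually; 4 wells, 9 fields each; mean ± SD; two-tailed t test vs DMSO.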

[3] = target: adenosine kinase; details: read-out: IC50 adenosine kinase; cited from earlier work
[4] = test system: human islet cells (all cell types); details: cited from earlier work
[5] = target: DYRK1A (Homo sapiens, UniProt Q13627); assay: Biochemical assay for DYRK1A activity using the purified catalytic domain
[6] = test system: p27KIP phosphorylation (S10); assay: Western blot of p27KIP phosphorylation; format: cell-based, rat; details: INS-1E cells, 24 or 48 h, 10 μmol/L harmine or 0.5 μmol/L 5-IT
Outline: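 Cells were treated after overnight attachment and lysed in RIPA buffer. Western blots were probed for p27KIP S10 phosphorylation, with actin as loading control.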

Structure (SMILES): Nc1ncnc2nc(-c3ccc(N4CCOCC4)nc3)cc(-c3cccc(Br)c3)c12 [ABT-702, 4-amino-5-(3-bromophenyl)-7-(6-morpholinopyridin-3-yl)pyrido[2,3-d]pyrimidine]
- remaining activity at 0.5 µM [1]: 60%
- effect on EdU incorporation ([2]; tested up to 20 μmol/L, 6-day treatment): no effect
- pIC50 [3]: 8.77

Structure (SMILES): COC(=O)C1=C(C)NC(C)=C([N+](=O)[O-])C1c1ccccc1C(F)(F)F (stereo not shown) [Bay K8644]
- cellular proliferation in human islet cell culture [4]: induces nonspecific cellular proliferation

Structure (SMILES): C=CC[C@@H]1/C=C(\C)C[C@H](C)C[C@H](OC)[C@H]2O[C@@](O)(C(=O)C(=O)N3CCCC[C@H]3C(=O)O[C@H](/C(C)=C/[C@@H]3CC[C@@H](O)[C@H](OC)C3)[C@H](C)[C@@H](O)CC1=O)[C@H](C)C[C@@H]2OC [FK506]
- effect of cotreatment on 5-IT-induced EdU-positive β-cells ([2]; 1 μmol/L FK506 with 1 μmol/L 5-IT): completely blocked
- effect of cotreatment on harmine-induced EdU-positive β-cells ([2]; 1 μmol/L FK506 with 10 μmol/L harmine): completely blocked

Structure (SMILES): COc1ccc2c3c([nH]c2c1)C(C)=NCC3 [harmaline]
- activity toward DYRK1A [5]: no activity
- effect on EdU incorporation versus vehicle ([2]; 6-day treatment): no effect

Structure (SMILES): COc1ccc2c(c1)[nH]c1c(C)nccc12 [harmine]
- p27KIP phosphorylation [6]: decrease
- effect on EdU-positive cells ([2]; 5 and 10 μmol/L, 6-day treatment): dose-dependent increase
